The values below come from ChEMBL document CHEMBL3399931, “Reversible and irreversible small molecule inhibitors of monoamine oxidase B (MAO-B) investigated by biophysical techniques” (Bioorg Med Chem, 2015).

Molecules are shown by their SMILES.

Data set [1] has as its target T1, Amine oxidase [flavin-containing] B (Rattus norvegicus, UniProt P19643).
T1 sequence (P19643 whole entry): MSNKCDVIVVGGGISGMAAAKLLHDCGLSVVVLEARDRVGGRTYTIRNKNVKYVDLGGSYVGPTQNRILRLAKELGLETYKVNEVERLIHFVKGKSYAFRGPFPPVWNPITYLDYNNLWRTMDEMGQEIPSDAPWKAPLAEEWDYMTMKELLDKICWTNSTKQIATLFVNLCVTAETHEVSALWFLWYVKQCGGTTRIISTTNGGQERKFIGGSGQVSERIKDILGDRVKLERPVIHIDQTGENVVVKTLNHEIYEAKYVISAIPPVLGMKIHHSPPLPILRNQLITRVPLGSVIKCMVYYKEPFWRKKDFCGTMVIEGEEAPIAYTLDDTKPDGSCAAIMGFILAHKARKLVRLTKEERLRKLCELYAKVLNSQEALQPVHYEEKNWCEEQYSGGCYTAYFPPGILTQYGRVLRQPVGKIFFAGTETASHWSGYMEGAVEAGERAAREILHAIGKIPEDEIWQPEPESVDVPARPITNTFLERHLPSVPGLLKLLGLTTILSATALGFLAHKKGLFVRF
The data set is described as follows: Reversible inhibition of MAO-B in rat whole brain homogenate assessed as recovered activity at 100 times IC50 incubated for 60 mins followed by 3 washes by Amplex Red assay. The class given is tissue-based. Set-up: scale not given: the % may be the effect or the level left. Conditions: 1 h; call rule not given here.

Data set [2] addresses T1, Amine oxidase [flavin-containing] B. The data set is described as follows: Reversible inhibition of MAO-B in rat whole brain homogenate assessed as recovered activity at 100 times IC50 incubated for 60 mins followed by 6 washes by Amplex Red assay. Set-up: scale not given: the % may be the effect or the level left. The class given is tissue-based. Conditions: 1 h.
For data set [3], the target named is T2, Amine oxidase [flavin-containing] B (Homo sapiens, UniProt P27338).
T2 sequence (P27338 whole entry): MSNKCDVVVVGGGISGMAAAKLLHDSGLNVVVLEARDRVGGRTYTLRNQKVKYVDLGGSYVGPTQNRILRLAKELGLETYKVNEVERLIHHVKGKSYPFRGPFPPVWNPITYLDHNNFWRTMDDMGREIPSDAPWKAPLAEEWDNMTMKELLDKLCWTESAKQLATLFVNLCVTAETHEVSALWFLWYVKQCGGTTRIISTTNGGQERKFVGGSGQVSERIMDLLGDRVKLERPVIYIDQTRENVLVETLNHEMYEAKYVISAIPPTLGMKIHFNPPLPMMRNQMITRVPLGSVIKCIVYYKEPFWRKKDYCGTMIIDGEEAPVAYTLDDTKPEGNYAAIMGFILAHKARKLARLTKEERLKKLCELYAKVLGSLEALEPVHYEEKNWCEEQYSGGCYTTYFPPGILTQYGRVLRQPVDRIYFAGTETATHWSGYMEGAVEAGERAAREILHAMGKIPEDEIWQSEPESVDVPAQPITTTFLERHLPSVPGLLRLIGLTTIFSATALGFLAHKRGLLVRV
The data set is described as follows: Inhibition of human recombinant soluble MAO-B assessed as change in melting temperature at 100 uM after 20 mins by SYPRO orange staining-based fluorescence assay. The method, boiled down: (§1)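 It was preincubated with serial compound dilutions (0.5–10 µM or 1.7–100 µM) for 20 min at 4 °C in 10% DMSO. 1x SYPRO orange was then added and samples ramped 25–80 °C at 1 °C/s. Boltzmann Tm was taken from the ~50–70 °C region, and ΔTm = Tm(compound) − Tm(DMSO only).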

Data set [4] addresses T2, Amine oxidase [flavin-containing] B. The data set is described as follows: Inhibition of human recombinant soluble MAO-B assessed as change in melting temperature at 10 uM after 20 mins by SYPRO orange staining-based fluorescence assay.
Data set [5] has as its target T1, Amine oxidase [flavin-containing] B. Kind of data set: Inhibition of MAO-B in rat whole brain homogenate. The data set is classed as tissue-based. An outline of the steps: (§2)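 Insoluble fraction of rat brain lysate was assayed with the non-selective MAO-Glo substrate. Dose–response curves were run against a matrix of fixed concentrations of an MAO-A-selective inhibitor (0.06–200 nM) and an MAO-B-selective inhibitor (0.05–50,000 nM), so that each isoform's contribution could be separated.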

Data set [6] concerns the target T3, Amine oxidase [flavin-containing] A (Rattus norvegicus, UniProt P21396).
T3 sequence (P21396 whole entry): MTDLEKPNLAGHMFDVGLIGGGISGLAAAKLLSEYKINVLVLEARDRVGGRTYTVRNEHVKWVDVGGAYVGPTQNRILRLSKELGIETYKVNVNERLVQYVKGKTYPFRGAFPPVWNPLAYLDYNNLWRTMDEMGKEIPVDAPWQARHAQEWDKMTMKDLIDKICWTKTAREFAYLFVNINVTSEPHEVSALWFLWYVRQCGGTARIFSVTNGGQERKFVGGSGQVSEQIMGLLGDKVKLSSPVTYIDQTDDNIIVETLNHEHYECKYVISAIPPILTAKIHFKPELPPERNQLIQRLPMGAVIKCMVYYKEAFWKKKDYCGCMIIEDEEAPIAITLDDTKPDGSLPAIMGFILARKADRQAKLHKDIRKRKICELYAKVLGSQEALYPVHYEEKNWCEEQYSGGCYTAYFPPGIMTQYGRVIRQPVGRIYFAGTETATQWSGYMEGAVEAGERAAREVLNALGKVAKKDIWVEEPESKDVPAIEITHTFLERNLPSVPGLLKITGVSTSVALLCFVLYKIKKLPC
Kind of data set: Inhibition of MAO-A in rat whole brain homogenate. The data set is classed as tissue-based. An outline of the steps: as §2

In data set [7] the target is T2, Amine oxidase [flavin-containing] B. The data set is described as follows: Inhibition of human recombinant soluble MAO-B expressed in Pichia pastoris incubated for 30 mins prior to substrate addition measured after 60 mins by MAO-Glo assay.
The target is the same in data set [8]. Kind of data set: Inhibition of human recombinant microsomal MAO-B expressed in Pichia pastoris incubated for 30 mins prior to substrate addition measured after 60 mins by MAO-Glo assay.
For data set [9] the target is unchanged. Kind of data set: Inhibition of human recombinant soluble MAO-B assessed as thermal shift after 20 mins by SYPRO orange staining-based fluorescence assay. An outline of the steps:
as §1

As for `NCCNC(=O)c1ccc(Cl)cn1` [LAZABEMIDE], the Activity in data set [1] came out at 74%; in data set [2] it was 100%. Further, the deltaTm in [3] was 7 °C. Take `C#CCN[C@@H]1CCc2ccccc21` [RASAGILINE]: the deltaTm in data set [4] amounted to 14.6 °C. `C#CCN(C)Cc1ccccc1` [PARGYLINE]: the deltaTm in data set [4] amounted to 12.3 °C. Take `C#CCN(C)[C@H](C)Cc1ccccc1` [SELEGILINE]: the INH in [5] is less than 200 nM; in [6], 781 nM. On to `N[C@@H]1C[C@H]1c1ccccc1.N[C@H]1C[C@@H]1c1ccccc1` (relative stereo) [TRANYLCYPROMINE], for which, in [3], the Activity entry is “Not Active”. As to `C[C@H](NCc1ccc(OCc2cccc(F)c2)cc1)C(N)=O` [SAFINAMIDE], the Activity in [1] is on record as 31%; in data set [2] it was 100%. The Ki is the equilibrium dissociation constant of an inhibitor or competing ligand from its target. By EC50 is commonly meant the midpoint of the concentration-response curve. As for `NCCNC(=O)c1ccc(Cl)cc1`, the Ki turned out to be 32.2 nM in [7] and 997 nM in data set [8]. The concentration giving a half-maximal response (EC50) in data set [9] is 29000 nM. For the same compound, the deltaTm in [3] is 4.5 °C. With `CCc1ccc(CCOc2ccc(CC3SC(=O)NC3=O)cc2)nc1` (stereo unspecified) [PIOGLITAZONE], in data set [3], the deltaTm was 2.5 °C.

`Cn1c(=O)c2c(nc(/C=C/c3cccc(Cl)c3)n2C)n(C)c1=O`: in data set [3], the Activity entry is “Not Active”.
